Series [1] relates to Rattus norvegicus. In words: Antiinflammatory activity in albino rat acute inflammatory model assessed as inhibition of formalin-induced paw edema at 10 mg/kg, po administered 1 hr post challenge measured after 1 hr. Conditions: in the assay text read “administered 1 hr prior to challenge” for “administered 1 hr post challenge”. The series is classed as functional. The procedure, abridged: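 Rats were randomised into groups of five. Dosing was 10 mg/kg po, given 1 h before 2% formalin (0.1 mL) was injected subplantar into the left hind paw under light ether anaesthesia. […] Values are mean ± S.E., N = 5 rats.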

Series [2] has as its system Rattus norvegicus. In words: Antiinflammatory activity in albino rat sub-acute inflammatory model assessed as inhibition of formalin-induced paw edema at 10 mg/kg, po administered 1 hr post challenge for 7 consecutive days measured at day 8 of challenge. The series is classed as functional. Conditions: in the assay text read “1 hr prior to challenge” for “1 hr post challenge”.

Series [3] relates to Rattus norvegicus. In words: Antiinflammatory activity in albino rat sub-acute inflammatory model assessed as inhibition of turpentine-induced granuloma pouch at 10 mg/kg, po administered 1 hr […] for 7 consecutive days measured at day 8 of challenge. The series is classed as functional.
Series [4] has as its system Rattus norvegicus. Nature of the series: Antiinflammatory activity in albino rat acute inflammatory model assessed as inhibition of formalin-induced paw edema at 10 mg/kg, po administered 1 hr prior to challenge measured after 2 hr.
Series [5] concerns Rattus norvegicus. Nature of the series: Antiinflammatory activity in albino rat acute inflammatory model assessed as inhibition of formalin-induced paw edema at 10 mg/kg, po administered 1 hr prior to challenge measured after 4 hr.
Series [6] deals with Rattus norvegicus. Nature of the series: Antiinflammatory activity in albino rat sub-acute inflammatory model assessed as inhibition of formalin-induced paw edema at 10 mg/kg, po administered 1 hr prior to challenge for 7 consecutive days measured at day 1 of challenge.
For series [7], the system named is Rattus norvegicus. Nature of the series: Antiinflammatory activity in albino rat sub-acute inflammatory model assessed as inhibition of formalin-induced paw edema at 10 mg/kg, po administered 1 hr prior to challenge for 7 consecutive days measured at day 8 of challenge.
For series [8], the system named is Rattus norvegicus. Nature of the series: Ulcerogenic activity in albino rat assessed as hyperemia at 300 mg/kg/day administered as equal doses at 0 and 12 hrs for three consecutive days measured at 6 hrs post last dose. Type of series: toxicity, organism-based. The settings on record: in vivo. The procedure, abridged: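 Male albino rats, 180–200 g, five per group, fasted 12 h with water ad libitum. Dosing was 300 mg/kg/day po, split into equal doses at 0 and 12 h, for 3 successive days. Controls received 1% gum acacia orally. Rats were killed with ether 6 h after the last dose. Stomachs were opened along the greater curvature, washed with cold saline and inspected under a 3X lens for hyperemia, hemorrhage, hemorrhagic erosion or ulcer.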

The nature of series [9]: Ulcerogenic activity in po dosed albino rat measured after 24 hrs. Type of series: toxicity, organism-based. The settings on record: in vivo. In outline: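 Male albino rats (180–200 g), five per group, fasted 12 h with water ad libitum. Compounds given orally as two equal doses at 0 and 12 h on three successive days, 300 mg/kg per day. Control received 1% gum acacia po. Rats killed 6 h after the last dose. Stomachs opened along the greater curvature, washed with cold saline and inspected under 3X magnification for hyperemia, hemorrhage, erosion or ulcer.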

Series [10] concerns Rattus norvegicus. Nature of the series: Acute toxicity in albino rat at 0.1 to 0.3 g/kg/, po measured after 24 hrs. Conditions: in vivo.
The test system of series [11] is Rattus norvegicus. In words: Antiinflammatory activity in albino rat acute inflammatory model assessed as inhibition of formalin-induced paw edema at 10 mg/kg, po administered 1 hr prior to challenge measured after 1 hr.

For 18 compounds, inhibition in vivo, Activity and LD50 results are on record in ChEMBL document CHEMBL2062422, “Design, synthesis and biological evaluation of some novel thienopyrimidines and fused thienopyrimidines as anti-inflammatory agents” (Eur J Med Chem, 2012).

Molecules are shown by their SMILES.

The inhibition in vivo is the drop in the measured response relative to a control, in per cent. As to `Cc1c(C(N)=O)sc2nc(S)n(Cc3ccccc3)c(=O)c12`, the inhibition in vivo at 10 mg/kg with Rattus norvegicus [1] came to 25%; in the series on Rattus norvegicus [2] it was 5%; in the series on Rattus norvegicus [3] it was 4.07%; in the series on Rattus norvegicus [4], 0%; in the series on Rattus norvegicus [5] it was 5%; with Rattus norvegicus [6], 4%.
`CSc1nc2sc(C(N)=O)c(C)c2c(=O)n1Cc1ccccc1`: the inhibition in vivo at 10 mg/kg with Rattus norvegicus [1] is 44%; with Rattus norvegicus [3] it was 11.3%; with Rattus norvegicus [4], 43%; in the series with Rattus norvegicus [5] it was 38%; in the series with Rattus norvegicus [6], 17%; in the series on Rattus norvegicus [7], 21%.
A word on the LD50: it is the dose at which mortality reaches 50%. As for `Cc1c(C(N)=O)sc2nc(NN)n(Cc3ccccc3)c(=O)c12`, the inhibition in vivo at 10 mg/kg worked out at 69% in the series on Rattus norvegicus [1]; 43% in the series on Rattus norvegicus [2]; 44.8% in the series with Rattus norvegicus [3]; 61% with Rattus norvegicus [4]; 51% with Rattus norvegicus [5]; 43% in the series with Rattus norvegicus [6]. For the same compound, the Activity in the series on Rattus norvegicus [8] was 10%; in the series with Rattus norvegicus [10] it was “Non-toxic”. The compound also registered an LD50 at 24 h in series [9] of more than 300 mg/kg.
For `Cc1c(C(N)=O)sc2nc(N/N=C/c3ccc(Br)cc3)n(Cc3ccccc3)c(=O)c12`, the inhibition in vivo at 10 mg/kg with Rattus norvegicus [1] stood at 69%; in the series with Rattus norvegicus [2], 34%; in the series with Rattus norvegicus [3] it was 34.4%; with Rattus norvegicus [4], 39%; in the series with Rattus norvegicus [5] it was 44%; in the series on Rattus norvegicus [6], 39%.
In the case of `Cc1c(C(N)=O)sc2c1c(=O)n(Cc1ccccc1)c1nnc(-c3ccc(Br)cc3)n21`, the inhibition in vivo at 10 mg/kg in the series on Rattus norvegicus [2] is 30%; with Rattus norvegicus [3], 41.2%; with Rattus norvegicus [11], 31%; in the series with Rattus norvegicus [4] it was 39%; in the series on Rattus norvegicus [5] it was 41%; in the series with Rattus norvegicus [6], 37%.
As to `CC(=O)N1N=C2N(Cc3ccccc3)C(=O)c3c(sc(C(N)=O)c3C)N2C1c1ccc(Br)cc1` (centres undefined), the inhibition in vivo at 10 mg/kg in the series with Rattus norvegicus [2] was 30%; with Rattus norvegicus [3] it was 39.8%; in the series on Rattus norvegicus [11], 31%; in the series with Rattus norvegicus [4] it was 30%; in the series on Rattus norvegicus [5], 36%; in the series with Rattus norvegicus [6], 33%.
For the compound `Cc1c(C(N)=O)sc2c1c(=O)n(Cc1ccccc1)c1n[nH]c(=S)n21`, the inhibition in vivo at 10 mg/kg stood at 50% in the series with Rattus norvegicus [1]; 34% with Rattus norvegicus [2]; 23.1% in the series with Rattus norvegicus [3]; 56% in the series with Rattus norvegicus [4]; 51% in the series on Rattus norvegicus [5]; 41% in the series with Rattus norvegicus [6]. Further, the Activity with Rattus norvegicus [8] is reported as 10%; in the series with Rattus norvegicus [10] it was “Non-toxic”. In series [9], this compound returned an LD50 at 24 h of more than 300 mg/kg.
As for `CCOC(=O)CSc1nnc2n(Cc3ccccc3)c(=O)c3c(C)c(C(N)=O)sc3n12`, the inhibition in vivo at 10 mg/kg in the series on Rattus norvegicus [1] worked out at 56%; with Rattus norvegicus [2] it was 36%; in the series with Rattus norvegicus [3] it was 41.2%; in the series on Rattus norvegicus [4], 61%; with Rattus norvegicus [5], 49%; in the series on Rattus norvegicus [6], 41%. The Activity in the series with Rattus norvegicus [8] is 20%; in the series on Rattus norvegicus [10] it was “Non-toxic”. The LD50 at 24 h in series [9] is more than 300 mg/kg.
In the case of `Cc1c(C(N)=O)sc2c1c(=O)n(Cc1ccccc1)c1nnc(-c3ccccc3Cl)n21`, the inhibition in vivo at 10 mg/kg in the series with Rattus norvegicus [1] came out at 37%; in the series on Rattus norvegicus [2], 30%; in the series with Rattus norvegicus [3], 35.7%; in the series on Rattus norvegicus [4] it was 43%; with Rattus norvegicus [5], 49%; with Rattus norvegicus [6], 33%.
With `Cc1c(C(N)=O)sc2c1c(=O)n(Cc1ccccc1)c1nncn21`, the inhibition in vivo at 10 mg/kg with Rattus norvegicus [1] worked out at 56%; with Rattus norvegicus [2], 32%; in the series on Rattus norvegicus [3], 39.4%; in the series on Rattus norvegicus [4], 43%; in the series on Rattus norvegicus [5], 54%; in the series on Rattus norvegicus [6] it was 39%.
Consider `Cc1c(C(N)=O)sc2c1c(=O)n(Cc1ccccc1)c1n[nH]c(=O)n21`, for which the inhibition in vivo at 10 mg/kg worked out at 75% in the series with Rattus norvegicus [1]; 37% with Rattus norvegicus [2]; 38.5% in the series on Rattus norvegicus [3]; 61% in the series with Rattus norvegicus [4]; 49% with Rattus norvegicus [5]; 43% in the series with Rattus norvegicus [6]. For the same compound, the Activity entry in the series with Rattus norvegicus [8] and in the series on Rattus norvegicus [10] was “Non-toxic” each time. In series [9], the LD50 at 24 h is more than 300 mg/kg.
With `CCOC(=O)Cc1nnc2n(Cc3ccccc3)c(=O)c3c(C)c(C(N)=O)sc3n12`, the figures for the inhibition in vivo at 10 mg/kg in the series on Rattus norvegicus [2], in the series on Rattus norvegicus [3] and in the series on Rattus norvegicus [6] were 37%, 39.8% and 46%, respectively.
As to `Cc1c(C(N)=O)sc2c1C(=O)N(Cc1ccccc1)C1=NN=C(c3ccc(Cl)cc3)CN12`, the inhibition in vivo at 10 mg/kg in the series on Rattus norvegicus [1] came to 44%; in the series on Rattus norvegicus [2] it was 37%; with Rattus norvegicus [3], 38.5%; in the series with Rattus norvegicus [4] it was 43%; with Rattus norvegicus [5] it was 46%; in the series with Rattus norvegicus [6] it was 46%.
Take `Cc1c(C(N)=O)sc2nc(-n3nc(-c4ccc(Cl)cc4)cc3N)n(Cc3ccccc3)c(=O)c12`: the inhibition in vivo at 10 mg/kg stood at 56% in the series with Rattus norvegicus [1]; 30% with Rattus norvegicus [2]; 40.3% in the series with Rattus norvegicus [3]; 52% in the series with Rattus norvegicus [4]; 46% with Rattus norvegicus [5]; 35% with Rattus norvegicus [6]. Besides, the Activity result in the series with Rattus norvegicus [8] and with Rattus norvegicus [10] was “Non-toxic” each time. The same compound displayed an LD50 at 24 h in series [9] of more than 300 mg/kg.
Take `Cc1cc(C)n(-c2nc3sc(C(N)=O)c(C)c3c(=O)n2Cc2ccccc2)n1`: the inhibition in vivo at 10 mg/kg came to 44% in the series on Rattus norvegicus [1]; 32% in the series with Rattus norvegicus [2]; 40.3% in the series with Rattus norvegicus [3]; 39% in the series with Rattus norvegicus [4]; 49% in the series with Rattus norvegicus [5]; 39% in the series on Rattus norvegicus [6].
In the case of `CC1=NN(c2nc3sc(C(N)=O)c(C)c3c(=O)n2Cc2ccccc2)C(=O)C1`, the inhibition in vivo at 10 mg/kg with Rattus norvegicus [1] was found to be 37%; in the series on Rattus norvegicus [2] it was 34%; in the series with Rattus norvegicus [3], 38.9%; in the series on Rattus norvegicus [4] it was 48%; in the series on Rattus norvegicus [5], 46%; in the series with Rattus norvegicus [6], 39%. In addition, the Activity entry in the series with Rattus norvegicus [8] and in the series with Rattus norvegicus [10] was “Non-toxic” in each case. In series [9], this compound returned a median lethal dose (LD50) at 24 h of more than 300 mg/kg.
For `O=C([O-])Cc1ccccc1Nc1c(Cl)cccc1Cl.[Na+]` [DICLOFENAC SODIUM], in the series with Rattus norvegicus [1], the inhibition in vivo at 10 mg/kg came out at 63%. In the series on Rattus norvegicus [8], the Activity entry is listed as “Non-toxic”.
Take `COc1ccc2c(c1)c(CC(=O)O)c(C)n2C(=O)c1ccc(Cl)cc1` [INDOMETHACIN]: the Activity in the series on Rattus norvegicus [8] was found to be 100%.
